Legend:
[1] = target: Sphingosine 1-phosphate receptor 1 (Homo sapiens, UniProt P21453); test: Agonist activity at human S1P1 expressed in CHO cell membranes assessed as stimulation of [35S]-GTPgamma-S binding measured after 45 mins by liquid scintillation counting method; set-up: species or system Cell membrane
Outline: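 S1P1/CHO cell membranes at 3 μg protein/well with 3-fold compound dilutions. [35S]GTPγS 0.2 nM final, 45 min at room temperature. Filter-plate capture, water washes, scintillation counting. EC50 taken at 50% of each compound's own Ymax.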

[2] = target: Sphingosine 1-phosphate receptor 3 (Homo sapiens, UniProt Q99500); test: Agonist activity at human S1P3 expressed in CHO cell membranes assessed as stimulation of [35S]-GTPgamma-S binding measured after 45 mins by liquid scintillation counting method; set-up: species or system Cell membrane
Chain of Sphingosine 1-phosphate receptor 3 (Q99500 whole entry): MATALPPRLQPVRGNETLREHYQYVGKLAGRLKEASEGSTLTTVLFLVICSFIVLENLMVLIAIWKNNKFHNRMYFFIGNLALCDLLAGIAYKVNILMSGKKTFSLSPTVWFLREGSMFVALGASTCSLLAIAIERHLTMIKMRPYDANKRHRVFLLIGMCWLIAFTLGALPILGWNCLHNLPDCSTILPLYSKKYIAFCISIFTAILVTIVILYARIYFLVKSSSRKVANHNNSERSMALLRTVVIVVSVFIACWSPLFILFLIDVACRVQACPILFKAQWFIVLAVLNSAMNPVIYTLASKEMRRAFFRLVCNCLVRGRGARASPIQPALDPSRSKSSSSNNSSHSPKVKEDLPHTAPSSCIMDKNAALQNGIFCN

[3] = Selectivity index, ratio of EC50 for agonist activity at human S1P3 expressed in CHO cell membranes to EC50 for agonist activity at human S1P1 expressed in CHO cell membranes; assay type: cell-based
Rattus norvegicus [4] = test: Reduction in circulating lymphocytes count in Lewis rat blood at 1 mg/kg, po measured at 4 hrs by hematology analyzer based analysis; assay type: functional; set-up: scale not given: the % may be the effect or the level left
Outline: (§1)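 Lewis rats were given an oral dose as a solution or suspension in PEG300, with controls receiving vehicle only. Blood was taken by retro-orbital bleeding under isoflurane at 4 and 24 h. Lymphocytes were counted on a hematology analyzer. Reduction is relative to the vehicle group, averaged over the animals in each group (n = 3−4).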

[5] = Plasma concentration in Lewis rat at 1 mg/kg, po measured at 4 hr; assay type: ADME, organism-based; conditions: for concentration at 4 h: Lewis, plasma
Outline: (§2)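 Lewis rats received a single oral 1.0 mg/kg dose as solution or suspension in PEG300. Blood was drawn retro-orbitally under isoflurane at 4 h and 24 h, within the blood lymphocyte reduction study. n = 3−4 per group, group mean reported.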

Rattus norvegicus [6] = test: Reduction in circulating lymphocytes count in Lewis rat blood at 1 mg/kg, po measured at 24 hrs by hematology analyzer based analysis; assay type: functional; set-up: scale not given: the % may be the effect or the level left; outline: as §1
[7] = Plasma concentration in Lewis rat at 1 mg/kg, po measured at 24 hrs; assay type: ADME, organism-based; conditions: for concentration at 24 h: Lewis, plasma; for Cp / concentration: in vivo, 1 mg/kg, 24 h; for Cp: BLD = below limit of detection; outline: as §2
[8] = Ratio of plasma concentration in Lewis rat at 1 mg/kg, po measured at 4 hrs to plasma concentration in Lewis rat at 1 mg/kg, po measured at 24 hrs; assay type: ADME, organism-based; conditions: in vivo

Chain of Sphingosine 1-phosphate receptor 1 (P21453 whole entry): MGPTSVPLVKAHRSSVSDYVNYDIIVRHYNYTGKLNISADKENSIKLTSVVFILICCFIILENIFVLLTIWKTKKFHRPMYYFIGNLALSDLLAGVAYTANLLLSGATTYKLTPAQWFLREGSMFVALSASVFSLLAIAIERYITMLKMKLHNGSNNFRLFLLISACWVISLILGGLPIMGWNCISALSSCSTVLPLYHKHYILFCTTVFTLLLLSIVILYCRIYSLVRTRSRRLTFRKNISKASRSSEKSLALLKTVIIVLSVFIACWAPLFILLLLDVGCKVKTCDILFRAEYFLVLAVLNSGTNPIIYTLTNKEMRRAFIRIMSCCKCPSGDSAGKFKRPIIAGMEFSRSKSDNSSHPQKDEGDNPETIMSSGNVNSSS

SMILES | EC50 [1] [nM] | EC50 [2] [nM] | Ratio EC50 [3] | Activity (Rattus norvegicus [4]) [%] | concentration at 4 h [5] [nM] | Activity (Rattus norvegicus [6]) [%] | concentration at 24 h [7] [nM] | Ratio [8] | also measured
O=C(O)C1CN(Cc2ccc3c(c2)CCc2nc(-c4onc(-c5ccccc5)c4C(F)(F)F)sc2-3)C1 | 2.4 | 12000 | 5000 | 80 | 230 | 85 | 84 | 3 | –
CC1(c2onc(-c3onc4c3CCc3cc(CN5CC(C(=O)O)C5)ccc3-4)c2C(F)(F)F)CC1 | 1.3 | 1300 | 1000 | 85 | 190 | 34 | 4 | 48 | –
CC(C)Oc1ccc(-c2onc3c2CCc2cc(CN4CC(C(=O)O)C4)ccc2-3)cc1C(F)(F)F | 1.5 | 26000 | 17000 | 57 | 28 | 21 | 5 | 6 | –
CS(=O)(=O)CCNC(=O)C(O)c1ccc2c(c1)CCc1c-2noc1-c1noc(-c2ccccc2)c1C(F)(F)F (stereo in doubt; 78) [listing 1 of 2 here] | 1.6 | 6200 | – | 50 | 190 | 43 | 26 | – | –
O=C(O)C1CN(Cc2ccc3c(c2)CCc2c-3noc2-c2noc(-c3ccccc3)c2C(F)(F)F)C1 | 0.48 | 1900 | 4000 | 83 | 160 | 87 | 43 | 4 | –
O=C(O)C1CN(Cc2ccc3c(c2)OCc2c-3noc2-c2noc(-c3ccccc3)c2C(F)(F)F)C1 | 0.27 | 1200 | 4400 | 87 | 230 | 93 | 46 | 5 | –
O=C(O)C1CN(Cc2ccc3c(c2)CCCc2c(-c4noc(-c5ccccc5)c4C(F)(F)F)noc2-3)C1 | 31 | 12000 | 390 | – | – | – | – | – | –
O=C(O)C1CN(Cc2ccc3c(c2)CCc2c-3noc2-c2snc(-c3ccccc3)c2C(F)(F)F)C1 | 0.58 | 4600 | 7900 | 74 | 190 | 69 | 32 | 6 | –
O=C1NC(=O)C2(CN(Cc3ccc4c(c3)CCc3c-4noc3-c3noc(-c4ccccc4)c3C(F)(F)F)C2)N1 | 51 | 23000 | 450 | – | – | – | – | – | –
O=C(O)C1CN(Cc2ccc3c(n2)CCc2c(-c4noc(-c5ccccc5)c4C(F)(F)F)noc2-3)C1 | 17 | > 63000 | > 3700 | 76 | 460 | 32 | 47 | 10 | –
CC(C)Cc1ccc(-c2onc3c2CCc2cc(CN4CC(C(=O)O)C4)ccc2-3)cc1C(F)(F)F | 1.3 | 2800 | 2200 | 74 | 110 | 76 | 50 | 2 | –
CC(C)Cc1onc(-c2onc3c2CCc2cc(CN4CC(C(=O)O)C4)ccc2-3)c1C(F)(F)F | 1.5 | > 3100 | > 2100 | 86 | 520 | 80 | 61 | 9 | –
O=C(O)C1CN(Cc2ccc3c(c2)CCc2c-3noc2-c2cccc(C(F)(F)F)c2)C1 | 310 | > 63000 | > 200 | – | – | – | – | – | –
O=C(O)C1CN(Cc2ccc3c(c2)CCc2c-3n[nH]c2-c2onc(-c3ccccc3)c2C(F)(F)F)C1 | 190 | > 63000 | > 330 | – | – | – | – | – | –
O=C(O)C1CN(Cc2ccc3c(c2)Cc2c-3noc2-c2noc(-c3ccccc3)c2C(F)(F)F)C1 | 6.8 | 32000 | 4700 | 14 | 21 | 3 | – | – | Cp [7]: Bld
CCOc1ccc(-c2onc3c2CCc2cc(CN4CC(C(=O)O)C4)ccc2-3)cc1OCC | 1.6 | 14000 | 8800 | – | – | – | – | – | –
O=C(O)C[C@H]1CCCN(CC(O)c2ccc3c(c2)CCc2c-3noc2-c2noc(-c3ccccc3)c2C(F)(F)F)C1 (stereo in doubt; 74) [listing 1 of 2 here] | 0.33 | 1700 | – | – | – | – | – | 4 | concentration ([5]; in vivo, 1 mg/kg, 4 h): 93 nM; Activity (Rattus norvegicus [6]; 1 mg/kg, 24 h): 87%; concentration [7]: 32 nM
CS(=O)(=O)CCNC(=O)C(O)c1ccc2c(c1)CCc1c-2noc1-c1noc(-c2ccccc2)c1C(F)(F)F (stereo in doubt; 77) [listing 1 of 2 here] | 200 | 18000 | – | – | – | – | – | – | –

SMILES | EC50 [1] [nM] | EC50 [2] [nM] | Ratio EC50 [3] | Activity (Rattus norvegicus [4]) [%] | concentration at 4 h [5] [nM] | Activity (Rattus norvegicus [6]) [%] | concentration at 24 h [7] [nM] | Ratio [8] | also measured
O=C(O)C1CN(Cc2ccc(-c3noc(-c4onc(-c5ccccc5)c4C(F)(F)F)n3)cc2)C1 | – | – | – | 78 | 2100 | 91 | 700 | 3 | –
O=C(O)C1CN(Cc2ccc3c(c2)OCCc2c(-c4noc(-c5ccccc5)c4C(F)(F)F)noc2-3)C1 | 33 | 1600 | 48 | – | – | – | – | – | –
O=C(O)[C@H]1CCCN(CC(O)c2ccc3c(c2)CCc2c-3noc2-c2noc(-c3ccccc3)c2C(F)(F)F)C1 (stereo in doubt; 76) [listing 1 of 2 here] | – | – | 620 | – | – | – | – | – | –
Cn1nc2c(c1-c1noc(-c3ccccc3)c1C(F)(F)F)CCc1cc(CN3CC(C(=O)O)C3)ccc1-2 | 380 | > 63000 | > 170 | – | – | – | – | – | –
CN1Cc2c(noc2-c2onc(-c3ccccc3)c2C(F)(F)F)-c2ccc(CN3CC(C(=O)O)C3)cc21 | 1.6 | > 63000 | > 39000 | – | – | – | – | – | –
O=C(O)C1CN(Cc2ccc3c(c2)CCc2c(-c4onc(-c5ccccc5)c4C(F)(F)F)noc2-3)C1 | 1.3 | 4400 | 3400 | 66 | 34 | 79 | 8 | 4 | –
O=C(O)[C@H]1CCCN(CC(O)c2ccc3c(c2)CCc2c-3noc2-c2noc(-c3ccccc3)c2C(F)(F)F)C1 (stereo in doubt; 76) [listing 2 of 2 here] | 26 | 16000 | – | – | – | – | – | 7 | Activity (Rattus norvegicus [4]; 1 mg/kg, 4 h): 28%; Activity (Rattus norvegicus [6]; 1 mg/kg, 24 h): 20%; concentration [7]: 21 nM
O=C(O)[C@H]1CCCN(CC(O)c2ccc3c(c2)CCc2c-3noc2-c2noc(-c3ccccc3)c2C(F)(F)F)C1 (stereo in doubt; 75) [listing 1 of 2 here] | 0.21 | 13000 | – | – | 140 | – | – | 3 | Activity (Rattus norvegicus [4]; 1 mg/kg, 4 h): 76%; Activity (Rattus norvegicus [6]; 1 mg/kg, 24 h): 76%; concentration [7]: 49 nM
CS(=O)(=O)CCNC(=O)C(O)c1ccc2c(c1)CCc1c-2noc1-c1noc(-c2ccccc2)c1C(F)(F)F (stereo in doubt; 77) [listing 2 of 2 here] | – | – | 90 | – | – | – | – | – | –
CC(C)Oc1ccc(-c2onc3c2CCc2cc(CN4CC(C(=O)O)C4)ccc2-3)cc1C#N | 4.6 | > 63000 | > 14000 | -5 | – | 12 | – | – | Cp ([5]; in vivo, 1 mg/kg, 4 h, BLD = below limit of detection): Bld; Cp [7]: Bld
O=C(O)C[C@H]1CCCN(CC(O)c2ccc3c(c2)CCc2c-3noc2-c2noc(-c3ccccc3)c2C(F)(F)F)C1 (stereo in doubt; 74) [listing 2 of 2 here] | – | – | 5200 | – | – | – | – | – | –
CC(C)Oc1ccc(-c2onc3c2CCc2cc(CN4CC(C(=O)O)C4)ccc2-3)c(C(F)(F)F)c1 | 24 | 11000 | 460 | – | – | – | – | – | –
O=C(O)C[C@H]1CCCN(CC(O)c2ccc3c(c2)CCc2c-3noc2-c2noc(-c3ccccc3)c2C(F)(F)F)C1 (stereo in doubt; 73) [listing 1 of 2 here] | – | – | 1900 | – | – | – | – | – | –
CS(=O)(=O)CCNC(=O)C(O)c1ccc2c(c1)CCc1c-2noc1-c1noc(-c2ccccc2)c1C(F)(F)F (stereo in doubt; 78) [listing 2 of 2 here] | – | – | 3900 | – | – | – | – | – | –
O=C(O)C[C@H]1CCCN(CC(O)c2ccc3c(c2)CCc2c-3noc2-c2noc(-c3ccccc3)c2C(F)(F)F)C1 (stereo in doubt; 73) [listing 2 of 2 here] | 4 | 7400 | – | 70 | – | – | – | 1 | concentration ([5]; in vivo, 1 mg/kg, 4 h): 190 nM; Activity (Rattus norvegicus [6]; 1 mg/kg, 24 h): 72%; concentration [7]: 160 nM
Cn1nc(-c2noc(-c3ccccc3)c2C(F)(F)F)c2c1-c1ccc(CN3CC(C(=O)O)C3)cc1CC2 | 21 | > 63000 | > 3000 | – | – | – | – | – | –
O=C(O)[C@H]1CCCN(CC(O)c2ccc3c(c2)CCc2c-3noc2-c2noc(-c3ccccc3)c2C(F)(F)F)C1 (stereo in doubt; 75) [listing 2 of 2 here] | – | – | 62000 | – | – | – | – | – | –
